Data: article PMC9682045 (Biochemistry and Biophysics Reports, 2022)
pEC50: −log10 of the molar value. Several values for one entry are separate records, joined by “and”; a condition that tells them apart may be missing. Identical values can stand only once.

Experiments:
[1] = Cytotoxicity in the HCoV 229E CPE assay; type: cell-based; conditions: human, MRC5 cells, not infected
Procedure, shortened: (§1)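 Uninfected MRC5 human fetal lung fibroblasts seeded at 20,000 cells/well; test compound in cell assay medium as 3-fold serial dilutions to 8 concentrations, duplicate wells. Untreated cell controls run in parallel. Cytotoxicity expressed as percentage viability, with CC50 derived from this.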

[2] = Cytotoxicity in the HCoV 229E qPCR assay; type: cell-based; conditions: human, MRC5 cells, not infected
Procedure, shortened: as §1

HCoV 229E = HCoV 229E qPCR assay in MRC5 cells; type: cell-based, human coronavirus 229E; conditions: read-out: HCoV 229E qPCR assay EC50, 200 TCID50, 2 days, viral RNA
Procedure, shortened: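 MRC5 human fetal lung fibroblasts seeded at 20,000 cells/well received test compound (3-fold serial dilutions to 8 concentrations, duplicate wells) in cell assay medium and were infected with 200 TCID50 HCoV 229E. Viral RNA was quantified by qPCR following a previously published protocol. Uninfected untreated and infected untreated controls ran in parallel. Percentage inhibition was recorded; EC50 is the concentration giving 50% of maximal effect.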

[3] = a patient with MS; cited from earlier work
[4] = test system: COVID-19-related lethality; conditions: meta-regression, patients with MS and COVID-19, N = 5634, P = 0.035; cited from earlier work

| SMILES | CC50 at 3 days [1] [µM] | CC50 at 2 days [2] [µM] | pEC50 (HCoV 229E) | plasma concentration [3] | protective effect on COVID-19-related lethality (β) [4] |
| --- | --- | --- | --- | --- | --- |
| Cc1oncc1C(=O)Nc1ccc(C(F)(F)F)cc1 [Leflunomide, leflunomide] | > 100 | > 100 |  |  |  |
| CCC(CC)COC(=O)[C@H](C)N[P@](=O)(OC[C@H]1O[C@@](C#N)(c2ccc3c(N)ncnn23)[C@H](O)[C@@H]1O)Oc1ccccc1 [Remdesivir (blinded), remdesivir] | > 100 | > 100 | > 7.34 |  |  |
| C/C(O)=C(\C#N)C(=O)Nc1ccc(C(F)(F)F)cc1 [Teriflunomide, teriflunomide] | > 100 | > 100 |  | 130 μM and 35 mg/L | −0.11 |
